Source: ChEMBL document CHEMBL1124427, “Studies on prodrugs. 11. Synthesis and antimicrobial activity of N-[(4-methyl-5-methylene-2-oxo-1,3-dioxolan-4-yl)oxy]norfloxacin ” (J Med Chem, 1989)
In brackets after ≈: the same amount, converted by molar mass.

How the values were obtained:
[1] = Area under curve value of compound per hour after oral administration; type: ADME
Outline: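 Mice were dosed orally at the equivalent of 50 mg/kg NFLX, suspended in 0.5% sodium (carboxymethyl)cellulose. They were killed by bleeding at 0.25, 0.5, 1.0, 2.0, 3.0 and 4.0 h. Serum NFLX was measured by HPLC with UV detection at 280 nm, and AUC was expressed in µg/mL per h.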

Escherichia coli [2] = assay: Oral efficacy of compound after peroral administration on systemic infection by Escherichia coli KC-14; type: functional
Outline: (§1)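 Groups of five male ddY mice (20 ± 2 g) were given 0.5 mL of bacteria intraperitoneally at 10 or 100 times the 50% lethal dose. One hour after infection they were treated orally with compound suspended in 0.5% sodium (carboxymethyl)cellulose. Survival was scored at 1 week, and ED50 is given with 95% confidence limits.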

Escherichia coli [3] = assay: Oral efficacy of compound after peroral administration on systemic infection by Escherichia coli KC-14 in rat; type: functional
Escherichia coli [4] = assay: (§2) Minimum inhibitory concentration tested against Escherichia coli KC-14; type: functional
Outline: (§3)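 Agar dilution used serial 2-fold dilutions in Mueller-Hinton agar, with plate concentrations of 0.006–100 µg/mL and an inoculum of about 10^8 cfu/mL.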

Klebsiella pneumoniae = assay: Minimum inhibitory concentration tested against Klebsiella pneumoniae PC1602; type: functional; outline: as §3
Proteus vulgaris = assay: Minimum inhibitory concentration tested against Proteus vulgaris OX-19; type: functional; outline: as §3
Pseudomonas aeruginosa [5] = assay: Oral efficacy of compound after peroral administration on systemic infection by Pseudomonas aeruginosa E-2; type: functional; outline: as §1
Pseudomonas aeruginosa [6] = assay: Minimum inhibitory concentration tested against Pseudomonas aeruginosa E-2; type: functional; outline: as §3
[7] = Lethal dose of compound after peroral administration in rats; type: toxicity, organism-based; conditions: rat, in vivo, po
Outline: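 Each compound was given orally as a suspension in 0.5% CMC. Deaths were counted over 1 week, and LD50 was calculated by the method of Weil.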

Staphylococcus aureus [8] = assay: Oral efficacy of compound after peroral administration on systemic infection by Staphylococcus aureus IID803; type: functional; outline: as §1
Staphylococcus aureus [9] = assay: Minimum inhibitory concentration tested against Staphylococcus aureus FDA207PJC-1; type: functional; outline: as §3
Serratia marcescens = assay: Minimum inhibitory concentration tested against Serratia marcescens LAM 1184; type: functional; outline: as §3
Bacillus subtilis = assay: Minimum inhibitory concentration tested against Bacillus subtilis ATCC 6633; type: functional; outline: as §3
Escherichia coli [10] = assay: Effective dose of compound against Escherichia coli KC-14 in mice after oral administration
Escherichia coli [11] = assay: as §2; type: functional; remark: listed apart in the source
Outline: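 MIC by serial 2-fold agar dilution on Mueller-Hinton agar, with an inoculum of about 10^8 cfu/mL and plate concentrations of 0.006–100 μg/mL.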

Escherichia coli [12] = assay: Effective dose of compound against Escherichia coli KC-14 in mice after oral administration; remark: listed apart in the source

With `C=C1OC(=O)OC1(C)ON1CCN(c2cc3c(cc2F)c(=O)c(C(=O)O)cn3CC)CC1` (stereo not given) the AUC [1] was 5400 ng·h/mL, the ED50 (Escherichia coli [2]) was 1.31 mg/kg and the ED50 (Escherichia coli [3]) was 2.68 mg/kg. It also gave an MIC (Escherichia coli [4]) of 1.56 µg/mL (≈ 3.49 µM), an MIC (Klebsiella pneumoniae) of 0.1 µg/mL (≈ 0.224 µM) and an MIC (Proteus vulgaris) of 0.05 µg/mL (≈ 0.112 µM). For the same compound, the ED50 (Pseudomonas aeruginosa [5]) was 17.7 mg/kg, the MIC (Pseudomonas aeruginosa [6]) was 6.25 µg/mL (≈ 14 µM) and the LD50 [7] was > 4000 mg/kg. It also gave an ED50 (Staphylococcus aureus [8]) of 70.7 mg/kg, an MIC (Staphylococcus aureus [9]) of 0.78 µg/mL (≈ 1.74 µM) and an MIC (Serratia marcescens) of 3.12 µg/mL (≈ 6.97 µM). For the same compound, the MIC (Bacillus subtilis) was 0.19 µg/mL (≈ 0.425 µM) and the ED50 (Escherichia coli [10]) was 1.31 mg/kg.
`CCn1cc(C(=O)O)c(=O)c2cc(F)c(N3CCN(Cc4oc(=O)oc4C)CC3)cc21` gave an AUC [1] of 5700 ng·h/mL, an ED50 (Escherichia coli [2]) of 1.93 mg/kg and an ED50 (Escherichia coli [3]) of 6.16 mg/kg. It also gave an MIC (Escherichia coli [11]) of 0.2 µg/mL (≈ 0.464 µM), an MIC (Klebsiella pneumoniae) of 0.1 µg/mL (≈ 0.232 µM) and an MIC (Proteus vulgaris) of 0.1 µg/mL (≈ 0.232 µM). For the same compound, the ED50 (Pseudomonas aeruginosa [5]) was 20.3 mg/kg, the MIC (Pseudomonas aeruginosa [6]) was 1.56 µg/mL (≈ 3.62 µM) and the LD50 [7] was > 4000 mg/kg. For the same compound, the ED50 (Staphylococcus aureus [8]) was 93.3 mg/kg, the MIC (Staphylococcus aureus [9]) was 0.39 µg/mL (≈ 0.904 µM) and the MIC (Serratia marcescens) was 0.39 µg/mL (≈ 0.904 µM). The MIC (Bacillus subtilis) was 0.19 µg/mL (≈ 0.44 µM) and the ED50 (Escherichia coli [12]) was 1.93 mg/kg.
`CCn1cc(C(=O)O)c(=O)c2cc(F)c(N3CCNCC3)cc21` [NORFLOXACIN] gave an AUC [1] of 1800 ng·h/mL, an ED50 (Escherichia coli [2]) of 3.15 mg/kg and an MIC (Escherichia coli [11]) of 0.1 µg/mL (≈ 0.313 µM). It also gave an MIC (Klebsiella pneumoniae) of 0.05 µg/mL (≈ 0.157 µM), an MIC (Proteus vulgaris) of 0.05 µg/mL (≈ 0.157 µM) and an ED50 (Pseudomonas aeruginosa [5]) of 77.1 mg/kg. The MIC (Pseudomonas aeruginosa [6]) was 0.39 µg/mL (≈ 1.22 µM), the LD50 [7] was > 4000 mg/kg and the MIC (Staphylococcus aureus [9]) was 0.19 µg/mL (≈ 0.595 µM). It also gave an MIC (Serratia marcescens) of 0.19 µg/mL (≈ 0.595 µM), an MIC (Bacillus subtilis) of 0.19 µg/mL (≈ 0.595 µM) and an ED50 (Escherichia coli [12]) of 3.13 mg/kg.
